Published values collected from several papers.
Compare with care: the assays were run in different laboratories.
Sample: Caco-2

C[C@H]1O[C@@H](O[C@H]2[C@@H](O)C[C@H](O[C@H]3[C@@H](O)C[C@H](O[C@H]4CC[C@@]5(C)[C@H](CC[C@@H]6[C@@H]5C[C@@H](O)[C@]5(C)[C@@H](C7=CC(=O)OC7)CC[C@]65O)C4)O[C@@H]3C)O[C@@H]2C)C[C@H](O)[C@@H]1O  efflux ratio (10 µM; 2 h; pH 7.4): 87.9
CCOC(=O)[C@@]12C[C@@H]1[C@@H](n1ccc3c(NC)nc(C#Cc4ccc(Cl)s4)nc31)[C@H](O)[C@@H]2O  efflux ratio (10 µM; 2 h; pH 7.4): 15.6
Cn1c(=O)c2c(nc(S)n2C)n(C)c1=O  efflux ratio (10 µM; 2 h): 3.3
CO[C@@H](C[C@H]1C(C)=CC[C@@H]2[C@]3(C)C[C@H](O[C@@H]4O[C@@H](C)[C@H](OC(=O)c5cccc(O)c5)[C@@H](O[C@@H]5O[C@H](CO)[C@@H](O)[C@H](O)[C@H]5NC(C)=O)[C@H]4O)[C@@H](O)C(C)(C)[C@H]3CC[C@]21C)[C@H](N)C(=O)O.O=C(O)C(F)(F)F  efflux ratio (5 µM; 1 h): 4.6
CC(C)NCC(O)COc1cccc2ccccc12 (stereo not drawn)  efflux ratio (10 µM; 2 h; pH 7.4): 0.47
CNC(=C[N+](=O)[O-])NCCSCc1ccc(CN(C)C)o1  efflux ratio: 5
CC(C)NCC(O)COc1cccc2ccccc12 (stereo not drawn)  efflux ratio (5 µM; 1 h): 0.8
Nc1nc2c(ncn2COCCO)c(=O)[nH]1  efflux ratio (10 µM; 2 h; pH 7.4): 9.42
C[C@H]1O[C@@H](O[C@H]2[C@@H](O)C[C@H](O[C@H]3[C@@H](O)C[C@H](O[C@H]4CC[C@@]5(C)[C@H](CC[C@@H]6[C@@H]5C[C@@H](O)[C@]5(C)[C@@H](C7=CC(=O)OC7)CC[C@]65O)C4)O[C@@H]3C)O[C@@H]2C)C[C@H](O)[C@@H]1O  efflux ratio: 643
